Experimental data reported in ChEMBL document CHEMBL1152266, “Synthesis of 3,6-diazabicyclo[3.1.1]heptanes as novel ligands for neuronal nicotinic acetylcholine receptors” (Bioorg Med Chem Lett, 2008).

Legend:
[1] = target: Neuronal acetylcholine receptor subunit alpha-7 (Rattus norvegicus, UniProt Q05941); test: Displacement of [3H]alpha-bungarotoxin form alpha7 nAChR in rat cortex
[2] = target: Neuronal acetylcholine receptor; alpha4/beta2 (Rattus norvegicus, UniProt P09483+P12390); test: Displacement of [3H]epibatidine form alpha4beta2 nAChR in rat cortex
How it was run: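 Radioligand binding in rat cortex tissue using [³H]-epibatidine to label α4β2 sites. Ki reported as the mean (% coefficient of variation) of three independent determinations.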

[3] = species on record: Rattus norvegicus; test: Selectivity ratio of Ki for rat alpha7 nAChR to Ki for rat alpha4beta2 nAChR

Sequence of Neuronal acetylcholine receptor; alpha4/beta2 (P09483 whole entry): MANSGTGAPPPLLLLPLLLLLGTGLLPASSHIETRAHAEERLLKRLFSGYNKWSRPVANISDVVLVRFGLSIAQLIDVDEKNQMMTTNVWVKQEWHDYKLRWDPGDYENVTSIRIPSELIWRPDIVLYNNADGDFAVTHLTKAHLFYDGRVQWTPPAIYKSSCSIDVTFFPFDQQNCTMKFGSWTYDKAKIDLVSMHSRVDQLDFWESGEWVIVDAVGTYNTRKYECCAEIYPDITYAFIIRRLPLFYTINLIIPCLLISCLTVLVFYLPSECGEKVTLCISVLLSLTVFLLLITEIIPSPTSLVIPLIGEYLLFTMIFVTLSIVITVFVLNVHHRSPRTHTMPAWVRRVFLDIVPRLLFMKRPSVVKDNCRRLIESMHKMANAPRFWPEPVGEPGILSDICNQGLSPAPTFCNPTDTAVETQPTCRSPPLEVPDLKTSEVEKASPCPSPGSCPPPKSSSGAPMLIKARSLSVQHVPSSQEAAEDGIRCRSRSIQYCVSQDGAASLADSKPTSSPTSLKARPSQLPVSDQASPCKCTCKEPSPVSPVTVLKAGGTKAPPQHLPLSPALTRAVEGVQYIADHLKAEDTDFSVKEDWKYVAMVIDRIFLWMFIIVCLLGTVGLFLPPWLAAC
Sequence of Neuronal acetylcholine receptor; alpha4/beta2 (P12390 whole entry): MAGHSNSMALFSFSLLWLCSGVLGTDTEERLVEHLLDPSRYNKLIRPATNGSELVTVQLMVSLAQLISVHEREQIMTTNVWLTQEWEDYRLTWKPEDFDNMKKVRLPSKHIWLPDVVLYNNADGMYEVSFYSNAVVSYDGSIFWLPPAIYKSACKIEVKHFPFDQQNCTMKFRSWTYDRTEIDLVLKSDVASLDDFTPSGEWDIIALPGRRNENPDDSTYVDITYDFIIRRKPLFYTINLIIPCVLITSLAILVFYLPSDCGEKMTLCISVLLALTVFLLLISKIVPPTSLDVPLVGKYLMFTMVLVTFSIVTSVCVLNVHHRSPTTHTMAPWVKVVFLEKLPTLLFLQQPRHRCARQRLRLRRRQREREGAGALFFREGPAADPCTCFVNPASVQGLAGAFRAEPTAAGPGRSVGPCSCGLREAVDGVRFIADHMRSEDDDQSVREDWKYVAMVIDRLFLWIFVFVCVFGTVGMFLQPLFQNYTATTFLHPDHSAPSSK
Sequence of Neuronal acetylcholine receptor subunit alpha-7 (Q05941 whole entry): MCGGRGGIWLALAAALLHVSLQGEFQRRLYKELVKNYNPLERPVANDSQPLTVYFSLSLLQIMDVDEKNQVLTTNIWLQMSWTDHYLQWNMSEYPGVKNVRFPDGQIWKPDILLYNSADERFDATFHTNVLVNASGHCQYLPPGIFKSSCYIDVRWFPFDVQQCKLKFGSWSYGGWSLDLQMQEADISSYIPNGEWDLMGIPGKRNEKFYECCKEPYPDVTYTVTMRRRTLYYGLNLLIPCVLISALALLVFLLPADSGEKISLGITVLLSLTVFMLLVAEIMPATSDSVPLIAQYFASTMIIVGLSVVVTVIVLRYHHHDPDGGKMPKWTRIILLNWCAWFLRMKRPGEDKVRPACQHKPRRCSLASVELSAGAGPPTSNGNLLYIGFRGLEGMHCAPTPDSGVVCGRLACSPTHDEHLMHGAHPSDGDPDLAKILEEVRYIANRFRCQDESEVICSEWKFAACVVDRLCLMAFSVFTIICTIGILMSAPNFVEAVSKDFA

| SMILES | Ki [1] | Ki [2] | Ratio Ki [3] |
| --- | --- | --- | --- |
| c1cncc(N2CC3CC(C2)N3)c1 | 1.36 nM | 0.056 nM | 24.3 |
| CN1C2CC1CN(c1ccc(Cl)nc1)C2 | 20 nM | 0.43 nM | 46.5 |
| O=[N+]([O-])c1ccc(N2CC3CC(C2)N3)cc1 | 28000 nM | 1.2 nM | 23300 |
| Clc1ccc(N2CC3CC(C2)N3)cn1 | 4.1 nM | 0.023 nM | 178 |
| Brc1ccc(N2CC3CC(C2)N3)cn1 | 50.5 nM | 0.039 nM | 1300 |
| Clc1ccc(N2CC3CC(C2)N3)nn1 | 25 nM | 0.168 nM | 149 |
